# According to ChEMBL document CHEMBL1127598, “Synthesis of a series of 4-(arylethynyl)-6-chloro-4-cyclopropyl-3,4-dihydroquinazolin-2(1H)-ones as novel non-nucleoside HIV-1 reverse transcriptase inhibitors” (J Med Chem, 1994):
# Key:
# [1] = molecular target: Human immunodeficiency virus type 1 reverse transcriptase (Human immunodeficiency virus 1, UniProt Q72547); test: Ability to inhibit HIV-1 Reverse Transcriptase (RT) using an rC-dG template/primer
# MT4 [2] = test: Compound was evaluated for the anti-viral activity against cultured MT-4 cells; type: functional, Homo sapiens
# MT4 [3] = test: Concentration of compound which inhibited greater than 95% the spread of infection of cultured MT-4 cells; type: functional, Homo sapiens
# Summary of the method: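 MT-4 cells infected with HIV-1 strain IIIb. The spread of infection was measured by p24 core antigen ELISA. The CIC95 is the lowest compound concentration that inhibited spread of infection by more than 95%.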
SMILES,IC50 [1],ClC95 (MT4 [2]),ClC95 (MT4 [3])
O=C1Nc2ccc(Cl)cc2C(C#Cc2cncnc2)(C2CC2)N1 (stereo not drawn),1500 nM,–,–
O=C1Nc2ccc(Cl)cc2[C@@](C#Cc2ccccn2)(C2CC2)N1,12 nM,–,–
O=C1Nc2ccc(Cl)cc2C(C#Cc2ncccn2)(C2CC2)N1 (stereo not drawn),130 nM,–,–
CC(C)=CCN1Cc2cccc3nc(S)n(c23)C[C@H]1C,70 nM,200 nM,–
O=C1Nc2ccc(Cl)cc2C(C#Cc2cnccn2)(C2CC2)N1 (stereo not drawn),270 nM,–,–
Cc1ccnc2c1NC(=O)c1cccnc1N2C1CC1 [NEVIRAPINE],–,100 nM,–
CN1C(=O)Nc2ccc(Cl)cc2C1(C#Cc1ccccn1)C1CC1 (stereo not drawn),19.6 nM,–,–
O=C1Nc2ccc(Cl)cc2C(C#Cc2cc([N+](=O)[O-])ccn2)(C2CC2)N1 (stereo not drawn),> 10000 nM,–,–
O=C1Nc2ccc(Cl)cc2C(C#Cc2ccco2)(C2CC2)N1 (stereo not drawn),9.2 nM,–,–
CCc1cc(NCc2nc3c(Cl)ccc(Cl)c3o2)c(O)nc1C [L-697661],–,50 nM,–
O=C1Nc2ccc(Cl)cc2C(C#Cc2ccccc2)(C2CC2)N1 (stereo not drawn),17.7 nM,–,100 nM
N#Cc1ccccc1C#CC1(C2CC2)NC(=O)Nc2ccc(Cl)cc21 (stereo not drawn),10.8 nM,12 nM,–
O=C1Nc2ccc(Cl)cc2[C@](C#Cc2ccccn2)(C2CC2)N1,9300 nM,–,–
O=C1Nc2ccc(Cl)cc2C(C#Cc2ccncc2)(C2CC2)N1 (stereo not drawn),450 nM,–,–
O=C1Nc2ccc(Cl)cc2C(C#Cc2cccnc2)(C2CC2)N1 (stereo not drawn),64.5 nM,–,–
O=C1Nc2ccc(Cl)cc2C(C#Cc2ccccn2)(C2CC2)N1 (stereo not drawn),23.2 nM,–,25 nM
O=C1Nc2ccc(Cl)cc2C(C#Cc2ccccc2[N+](=O)[O-])(C2CC2)N1 (stereo not drawn),12.8 nM,–,–
O=C1Nc2ccc(Cl)cc2C(C#Cc2nccs2)(C2CC2)N1 (stereo not drawn),10.9 nM,12 nM,–
